Calls of active or inactive are those of the source. No cut-off for these calls is given here.
Assays:
MIA PaCa-2 [1] = experiment: Down regulation of LRPPRC expression in human MIA PaCa-2 cells at 3 times IC50 measured after 4 hrs in presence of NAC by proteomics analysis; format: functional, cell-based
[2] = Drug metabolism in mouse plasma assessed as 6-[4-[(2R)-2-hydroxy-4-methyl-piperazin-1-yl]anilino]quinazoline-5,8-dione formation at 500 uM measured after 0.5 hrs by LC-MS/MS analysis; format: ADME, cell-free
Method in brief: (§1)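 Compound (500 μM DMSO stock, 1 μL per 500 μL) was incubated in pooled mouse plasma. Samples were taken at 0.5 h and metabolites identified by LC-MS/MS.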

[3] = target: T1, Phospholipid hydroperoxide glutathione peroxidase GPX4 (Homo sapiens) (UniProt P36969); experiment: Binding affinity to GPX4 in human MIA PaCa-2 cells assessed as protein destabilization by measuring melting temperature at 100 uM measured after 1 hr by thermal shift assay (reference value: 60.34 degreeC); format: cell-based
T1 sequence (whole entry): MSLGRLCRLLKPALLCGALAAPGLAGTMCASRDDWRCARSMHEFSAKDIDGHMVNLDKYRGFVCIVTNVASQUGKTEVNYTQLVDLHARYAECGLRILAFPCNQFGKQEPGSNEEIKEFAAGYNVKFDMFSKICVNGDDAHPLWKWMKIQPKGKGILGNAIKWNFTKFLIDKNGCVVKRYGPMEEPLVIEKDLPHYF

MIA PaCa-2 [4] = experiment: Inhibition of colony formation in human MIA PaCa-2 cells at 0.25 to 1 uM measured after 7 to 9 days in presence of caspase-dependent apoptosis inhibitor Z-VAD by crystal violet staining based assay; format: functional, cell-based; conditions: dose microM 0.25-1, time day 7-9
Method in brief: (§2)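 Cells seeded overnight in 96-well plates at 300 cells/well (MIA PaCa-2) or 600 cells/well (BxPC-3), in RPMI 1640 with 10% FBS. Inhibitor added 1 h before compound, then continuous exposure for 7–9 days until control wells were 80–90% confluent. Stained with 0.05% crystal violet for 30 min, imaged after overnight drying and quantified.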

MIA PaCa-2 [5] = experiment: Down regulation of PNPT1 expression in human MIA PaCa-2 cells at 3 times IC50 measured after 4 hrs in presence of NQO1 inhibitor dicoumarol by proteomics analysis; format: functional, cell-based
[6] = target: Signal transducer and activator of transcription 3 (Homo sapiens) (UniProt P40763); experiment: Inhibition of STAT3 phosphorylation in human PANC-1 cells at 1.2 to 1.8 uM measured after 4 hrs by Western blot analysis; format: cell-based; conditions: dose microM 1.2-1.8, time 4.0 hrs
Signal transducer and activator of transcription 3 (Homo sapiens), sequence (P40763 whole entry): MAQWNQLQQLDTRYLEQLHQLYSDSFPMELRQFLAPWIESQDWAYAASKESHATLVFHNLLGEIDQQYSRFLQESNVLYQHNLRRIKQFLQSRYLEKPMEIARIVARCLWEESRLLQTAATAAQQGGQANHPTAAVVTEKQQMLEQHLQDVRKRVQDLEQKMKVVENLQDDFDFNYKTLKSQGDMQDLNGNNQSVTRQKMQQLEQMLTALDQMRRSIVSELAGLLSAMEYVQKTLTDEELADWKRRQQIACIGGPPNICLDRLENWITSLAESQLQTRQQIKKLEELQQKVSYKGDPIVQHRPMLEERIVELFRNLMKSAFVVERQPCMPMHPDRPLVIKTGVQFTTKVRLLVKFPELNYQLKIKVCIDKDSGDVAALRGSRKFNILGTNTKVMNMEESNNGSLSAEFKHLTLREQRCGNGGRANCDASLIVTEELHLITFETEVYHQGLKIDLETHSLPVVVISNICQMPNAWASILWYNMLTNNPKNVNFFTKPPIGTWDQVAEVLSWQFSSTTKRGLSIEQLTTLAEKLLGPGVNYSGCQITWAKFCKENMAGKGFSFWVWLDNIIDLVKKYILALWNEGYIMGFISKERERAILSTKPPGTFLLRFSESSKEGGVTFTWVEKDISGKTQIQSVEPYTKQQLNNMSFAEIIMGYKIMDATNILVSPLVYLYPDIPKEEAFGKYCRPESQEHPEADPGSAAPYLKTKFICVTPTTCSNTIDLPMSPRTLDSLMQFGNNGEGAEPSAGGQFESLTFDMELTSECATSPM
Method in brief: (§3)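 Cells were treated 4 h at the stated concentrations and lysed in RIPA with protease and phosphatase inhibitors. 25 μg protein was resolved on 10% SDS gels, transferred to PVDF and probed for STAT3, pSTAT3, pH2AX and GAPDH. Detection used fluorescent secondary antibodies, with normalisation to loading control.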

MIA PaCa-2 [7] = experiment: Cytotoxicity against human MIA PaCa-2 cells measured after 72 hrs by MTT assay; format: functional, cell-based; conditions: MIA PaCa-2, 72 h
Method in brief: (§4)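 Cells were kept in RPMI 1640 with 10% FBS at 37 °C, 5% CO₂, under 35 passages. Cells were seeded, attached overnight and treated with compound or DMSO for 72 h. MTT was added at 0.3 mg/mL for 3 h, then dissolved in DMSO and read as absorbance at 570 nm. IC50 was fitted from the curve. Values are mean ± sd of three independent experiments.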

PANC-1 [8] = experiment: Induction of DNA damage in human PANC-1 cells assessed as increase in H2AX phosphorylation at 1.2 to 1.8 uM measured after 4 hrs by Western blot analysis; format: functional, cell-based; conditions: dose microM 1.2-1.8, time 4.0 hrs; method in brief: as §3
CT26 = experiment: Antitumor activity against mouse CT26 cells implanted in Balb/c mouse assessed as tumor shrinkage at 20 mg/kg, ip; format: functional, organism-based
Method in brief: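 Female Balb/c mice aged 5–6 weeks, implanted subcutaneously in right flank with 1 × 10⁶ CT-26 cells in DPBS. Dosing began 7 days later with randomisation (n = 5/group, mean tumour 97–117 mm³). IV dosing was 3 times weekly and IP dosing was given. Vehicle control given daily IP. Mice were euthanised four hours post-dose after 17 days of dosing.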

[9] = Drug metabolism in mouse plasma assessed as 7-hydroxy-6-[4-(4-methylpiperazin-1-yl)anilino]-6,7-dihydroquinazoline-5,8-dione formation at 500 uM measured after 0.5 hrs by LC-MS/MS analysis; format: ADME, cell-free; method in brief: as §1
PANC-1 [10] = experiment: Synergistic inhibition of colony formation in human PANC-1 cells at 0.25 to 0.5 uM measured after 24 hrs in presence of olaparib by crystal violet staining based assay; format: functional, cell-based; conditions: dose microM 0.25-0.5, time 24.0 hrs
Method in brief: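 Colony formation in 96-well plates seeded at 300 (MIA PaCa-2) or 600 (PANC-1) cells/well. Napabucasin, As2O3 or olaparib added 1 h before test compound; drugs on cells 24 h. Plates kept until controls were 80–90% confluent (7–9 days), then stained with 0.05% crystal violet and quantified. Synergy scored by HSA and Bliss models.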

PANC-1 [11] = experiment: Cytotoxicity against human PANC-1 cells measured after 72 hrs by MTT assay; format: functional, cell-based; conditions: PANC-1, 72 h; method in brief: as §4
MIA PaCa-2 [12] = experiment: Inhibition of colony formation in human MIA PaCa-2 cells at 0.5 uM measured after 7 to 9 days in presence of ferroptosis inhibitor liproxstatin-1 by crystal violet staining based assay; format: functional, cell-based; conditions: time day 7-9; method in brief: as §2
PANC-1 [13] = experiment: Down regulation of PNPT1 expression in human PANC-1 cells at 3 times IC50 measured after 1 to 24 hrs by proteomics analysis; format: functional, cell-based; conditions: time hrs 1-24
MIA PaCa-2 [14] = experiment: Cytotoxicity against human MIA PaCa-2 cells transfected with GPX4 siRNA measured after 72 hrs by MTT assay; format: functional, cell-based
[15] = Toxicity in CD-1 mouse assessed as death at 10 mg/kg, iv; format: organism-based; conditions: in vivo
Method in brief: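 CD-1 mice given a single IV injection at 10 mg/kg, three mice per group. Blood was drawn into heparinized pipettes at 0.5, 2, 4 and 7 h for plasma LC-MS/MS. Deaths were noted over the course of the study.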

MIA PaCa-2 [16] = experiment: Down regulation of LRPPRC expression in human MIA PaCa-2 cells at 3 times IC50 measured after 4 hrs in presence of NQO1 inhibitor dicoumarol by proteomics analysis; format: functional, cell-based
MIA PaCa-2 [17] = experiment: Down regulation of LRPPRC expression in human MIA PaCa-2 cells at 1.2 uM measured after 24 hrs by proteomics analysis; format: functional, cell-based
Method in brief: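 MIA PaCa-2 cells were treated with 1.2 μM compound or DMSO for 24 h and lysed in RIPA buffer. 75 μg protein per sample was run in duplicate by TMT10plex-labelled proteomics. Abundance ratio was taken as treatment over control. Changes of at least 1.5-fold at FDR < 0.05 were scored.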

BXPC-3 = experiment: Cytotoxicity against human BXPC-3 cells measured after 72 hrs by MTT assay; format: functional, cell-based; conditions: BXPC-3, 72 h; method in brief: as §4
MIA PaCa-2 [18] = experiment: Cytotoxicity against human MIA PaCa-2 cells measured after 72 hrs in presence of N-acetylcysteine by MTT assay; format: functional, cell-based; conditions: MIA PaCa-2, 72 h
MIA PaCa-2 [19] = experiment: Inhibition of colony formation in human MIA PaCa-2 cells at 0.375 to 0.75 uM measured after 7 to 9 days in presence of GPX4 inhibitor RSL3 by crystal violet staining based assay; format: functional, cell-based; conditions: dose microM 0.375-0.75, time day 7-9; method in brief: as §2

With CN1CCN(c2ccc(NC3=CC(=O)c4ncncc4C3=O)cc2)CC1 the Activity (MIA PaCa-2 [1]) was “Active”, the Drug metabolism [2] was “Metabolite_Detected” and the Tm [3] was 57.6 °C. For the same compound, the inhibition (MIA PaCa-2 [4]) was “Active”, the Activity (MIA PaCa-2 [5]) was “inactive” and the inhibition [6] was “Active”. For the same compound, the IC50 (MIA PaCa-2 [7]) was 0.64 µM, the Activity (PANC-1 [8]) was “Active” and the Activity (CT26) was “Active”. The Drug metabolism [9] was “Metabolite_Detected”, the inhibition (PANC-1 [10]) was “Active” and the IC50 (PANC-1 [11]) was 0.34 µM. For the same compound, the inhibition (MIA PaCa-2 [12]) was “inactive”, the Activity (PANC-1 [13]) was “inactive” and the Activity (MIA PaCa-2 [14]) was “inactive”. The Activity [15] was “Toxic”, the Activity (MIA PaCa-2 [16]) was “inactive” and the Activity (MIA PaCa-2 [17]) was “Active”. The IC50 (BXPC-3) was 0.9 µM, the IC50 (MIA PaCa-2 [18]) was 1.11 µM and the inhibition (MIA PaCa-2 [19]) was “inactive”.
